Laboratory results from ChEMBL document CHEMBL1212710, “A small molecule that binds Hedgehog and blocks its signaling in human cells” (Nat Chem Biol, 2009).
Each block holds one compound with its values, some of them ahead of it. Activity calls are given as the source filed them. The calls are words filed in the database; no cut-off is given here.

What was measured:
[1] = Cytotoxicity against mouse Shh Light2 cells assessed as cell viability; format: cell-based; details: shh light ii
Method in brief: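 Shh-LIGHT2 (NIH3T3 with Gli-luciferase) grown in DMEM/10% calf serum with G-418 and Zeocin, plated and grown to confluence (~5–7 days); treated in DMEM with 0.5% calf serum for 30 h at 37 °C; viability read by CellTiter-Glo luminescence after 10 min at room temperature.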

[2] = target: T1, Sonic hedgehog protein (Homo sapiens, UniProt Q15465); test: Binding affinity to N-terminal Shh by surface plasmon resonance assay
T1 sequence (Q15465 24-197 limits assumed): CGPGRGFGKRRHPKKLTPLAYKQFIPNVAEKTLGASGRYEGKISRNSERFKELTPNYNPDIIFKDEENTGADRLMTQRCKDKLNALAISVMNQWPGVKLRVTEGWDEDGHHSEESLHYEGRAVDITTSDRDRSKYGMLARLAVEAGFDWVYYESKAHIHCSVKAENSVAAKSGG
Method in brief: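 SPR (Biacore T100) at 25 °C; ShhN amine-coupled to CM4 chip at 10 µg/mL in 10 mM sodium acetate pH 5.5 (1000–1200 RU), underivatized reference surface. Running/sample buffer 0.01 M HEPES pH 7.4, 0.15 M NaCl, 0.05% P20, 5% DMSO; compounds serially diluted 0.78–25 µM, 2 min injections at 80 µL/min; double referencing plus DMSO solvent correction.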

[3] = target: Sonic hedgehog protein (Mus musculus) (UniProt Q62226); test: Inhibition of N-palmitoylated Shh in mouse Shh Light2 cells after 30 hrs by firefly luciferase reporter gene assay; format: functional, cell-based; details: Shh Light II
Method in brief: (§1)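 Shh-LIGHT2 (NIH3T3 with Gli-luciferase) cultured in DMEM/10% calf serum with G-418 and Zeocin, grown to confluence (~5–7 days); compounds added in DMEM with 0.5% calf serum, 30 h at 37 °C; pathway activity read as luminescence with Bright-Glo reagent.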

[4] = target: Sonic hedgehog protein (Mus musculus) (UniProt Q62226); test: Inhibition of Shh in MEF deficient in ptch1 gene assessed as beta-galactosidase activity at 6.6 uM after 30 hrs by luminometry
[5] = target: Sonic hedgehog protein (Mus musculus) (UniProt Q62226); test: Inhibition of N-palmitoylated Shh in mouse Shh Light2 cells at 6.25 uM after 30 hrs by firefly luciferase reporter gene assay; format: functional, cell-based; details: Shh Light II
Method in brief: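 Shh-LIGHT2 (NIH3T3 carrying Gli-luciferase reporter) grown to confluence over about 5-7 days in DMEM, 10% calf serum, G-418 and Zeocin at 37 °C. Treated in DMEM with 0.5% calf serum for 30 h. Readout by luminescence with Bright-Glo. Parallel identically treated wells read with CellTiter-Glo after 10 min at room temperature.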

[6] = target: T1, Sonic hedgehog protein; test: Inhibition of N-terminal N-palmitoylated Shh-mediated Gli1 transcription in human keratinocytes after 30 hrs by real-time quantitative PCR analysis; format: cell-based
[7] = target: T1, Sonic hedgehog protein; test: Inhibition of N-terminal N-palmitoylated Shh-mediated Gli1 transcription in human keratinocytes after 30 hrs by real-time quantitative PCR analysis in presence of 100 nM Smo agonist SAG; format: functional, cell-based
[8] = target: T1, Sonic hedgehog protein; test: Inhibition of N-terminal N-palmitoylated Shh-mediated Gli2 transcription in human keratinocytes after 30 hrs by real-time quantitative PCR analysis in presence of 3.6 uM Smo agonist purmorphamine; format: functional, cell-based
[9] = target: Sonic hedgehog protein (Mus musculus) (UniProt Q62226); test: Inhibition of N-palmitoylated Shh in mouse Shh Light2 cells at 6.3 to 50 uM after 30 hrs by firefly luciferase reporter assay in presence of 100 nM Smo agonist SAG; format: functional, cell-based; details: Shh Light II; method in brief: as §1
[10] = target: Sonic hedgehog protein (Mus musculus) (UniProt Q62226); test: Inhibition of N-palmitoylated Shh in mouse Shh Light2 cells at 6.3 to 50 uM after 30 hrs by firefly luciferase reporter assay in presence of 3.6 uM Smo agonist purmorphamine; format: functional, cell-based; details: Shh Light II; method in brief: as §1
[11] = target: T1, Sonic hedgehog protein; test: Inhibition of Shh-mediated Gli2 mRNA transcription in human synthetic skin by real-time quantitative PCR analysis
[12] = target: Smoothened homolog (Mus musculus) (UniProt P56726); test: Displacement of BODIPY-cyclopamine from Smo expressed in HEK293T cells after 30 mins; details: HEK-293T
Chain of Smoothened homolog (Mus musculus) (P56726 whole entry, looked up): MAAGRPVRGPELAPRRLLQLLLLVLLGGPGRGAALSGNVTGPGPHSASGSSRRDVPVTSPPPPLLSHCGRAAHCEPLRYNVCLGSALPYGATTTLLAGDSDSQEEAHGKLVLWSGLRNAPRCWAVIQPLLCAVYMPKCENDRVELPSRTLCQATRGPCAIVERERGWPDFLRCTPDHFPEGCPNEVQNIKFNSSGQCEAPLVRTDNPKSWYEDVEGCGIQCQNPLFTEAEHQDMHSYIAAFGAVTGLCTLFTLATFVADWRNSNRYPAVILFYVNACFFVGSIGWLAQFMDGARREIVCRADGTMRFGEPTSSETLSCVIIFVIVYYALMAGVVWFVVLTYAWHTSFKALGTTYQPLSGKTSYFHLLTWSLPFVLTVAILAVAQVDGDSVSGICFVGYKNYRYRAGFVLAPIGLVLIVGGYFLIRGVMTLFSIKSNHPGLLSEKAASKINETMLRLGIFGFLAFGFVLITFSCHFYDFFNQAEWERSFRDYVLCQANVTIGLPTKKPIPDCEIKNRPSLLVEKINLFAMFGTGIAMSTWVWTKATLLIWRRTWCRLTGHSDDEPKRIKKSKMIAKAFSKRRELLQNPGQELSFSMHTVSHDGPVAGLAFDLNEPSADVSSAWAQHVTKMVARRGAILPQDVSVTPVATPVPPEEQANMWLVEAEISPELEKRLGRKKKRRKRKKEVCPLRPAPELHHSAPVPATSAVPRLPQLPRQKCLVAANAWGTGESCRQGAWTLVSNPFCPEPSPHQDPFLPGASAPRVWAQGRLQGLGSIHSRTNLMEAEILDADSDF

[13] = target: Sonic hedgehog protein (Mus musculus) (UniProt Q62226); test: Inhibition of N-terminal Shh-induced differentiation in mouse C3H10T1/2 cells assessed as inhibition of alkaline phosphatase induction in presence of 3.6 uM purmorphamine; format: cell-based; details: C3H 10T1/2
[14] = target: Sonic hedgehog protein (Mus musculus) (UniProt Q62226); test: Inhibition of N-palmitoylated Shh in mouse Shh Light2 cells at > 30 uM after 30 hrs by firefly luciferase reporter gene assay; format: functional, cell-based; details: Shh Light II; method in brief: as §1
[15] = target: Sonic hedgehog protein (Mus musculus) (UniProt Q62226); test: Inhibition of Shh in MEF deficient in ptch1 gene assessed as beta-galactosidase activity at 1.56 to 25 uM after 30 mins by luminometry; details: in the assay text read “30 hrs” for “30 mins”
Method in brief: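 Ptc1−/− mouse embryonic fibroblasts carrying β-galactosidase construct, grown in DMEM/10% FBS to confluence (3–4 days, 37 °C); compounds in DMEM/0.5% FBS for 30 h; Beta-Glo reagent added with 30 min gentle agitation at room temperature, then luminescence read.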

[16] = target: T1, Sonic hedgehog protein; test: Inhibition of Shh-mediated Gli1 mRNA transcription in human synthetic skin by real-time quantitative PCR analysis
[17] = target: Sonic hedgehog protein (Mus musculus) (UniProt Q62226); test: Inhibition of N-terminal Shh-induced differentiation in mouse C3H10T1/2 cells assessed as inhibition of alkaline phosphatase induction; format: cell-based; details: C3H 10T1/2
[18] = target: T1, Sonic hedgehog protein; test: Inhibition of N-terminal N-palmitoylated Shh-mediated Gli2 transcription in human keratinocytes at 100 uM after 30 hrs by real-time quantitative PCR analysis; format: cell-based
[19] = target: T1, Sonic hedgehog protein; test: Inhibition of N-terminal N-palmitoylated Shh-mediated Gli2 transcription in human keratinocytes after 30 hrs by real-time quantitative PCR analysis in presence of 100 nM Smo agonist SAG; format: functional, cell-based
[20] = target: T1, Sonic hedgehog protein; test: Inhibition of N-terminal N-palmitoylated Shh-mediated Gli1 transcription in human keratinocytes after 30 hrs by real-time quantitative PCR analysis in presence of 3.6 uM Smo agonist purmorphamine; format: functional, cell-based

Activity [2]: Dose-dependent effect | inhibition [3]: Active
SMILES: C[C@H]1COC(=O)[C@@H](N)CC/C=C/C[C@@H](CC(=O)N(CCO)Cc2ccccc2)C(=O)N1
Activity [1]: Non-toxic

SMILES: CC1=C2C[C@H]3[C@@H](CC=C4C[C@@H](O)CC[C@@]43C)[C@@H]2CC[C@]12O[C@@H]1C[C@H](C)CN[C@H]1[C@H]2C
inhibition [4]: Active | inhibition [5]: Active

inhibition [6]: Active | Activity [7]: inactive | Activity [8]: inactive | Kd [2]: 3.1 µM | inhibition [9]: Active | inhibition [10]: Active | inhibition [11]: Active | Activity [12]: inactive | inhibition [13]: inactive | inhibition [3]: Dose-dependent effect | inhibition [14]: Active | inhibition [15]: inactive | inhibition [16]: Active | inhibition [17]: Active | inhibition [18]: Active | Activity [19]: inactive | Activity [20]: inactive
SMILES: O=C(C[C@@H]1C/C=C/CCC(=O)O[C@H](c2ccccc2)CNC1=O)NCc1ccc(Cl)cc1 [ROBOTNIKININ]
Activity [1]: Non-toxic
